Data reported in ChEMBL document CHEMBL2086324, “Synthesis and antimalarial activity of new haemanthamine-type derivatives” (Bioorg Med Chem, 2012).

system: Plasmodium falciparum; assay: Antiplasmodial activity against chloroquine-sensitive Plasmodium falciparum F-32 Tanzania assessed as inhibition of parasitemia after 3 days; assay type: functional, organism-based; settings: 72 h
How it was run: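 P. falciparum grown in glucose-enriched RPMI 1640 with 10% human serum, 37 °C. After 24 h the medium was replaced with fresh medium containing compound in DMSO at 0.1, 1 and 10 µg/mL, and incubation continued 48 h. Parasitemia was counted by blood smear per well on day 3 against control. IC50 was read graphically from concentration vs percent inhibition. Chloroquine 0.04 µM served as positive control.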

Compound	IC50 [µM]
O[C@@H]1C=C[C@@]23c4cc5c(cc4CN(C[C@H]2O)[C@H]3C1)OCO5	13.2
CO[C@@H]1C=C[C@@]2(c3cc4c(cc3C=O)OCO4)C(=O)C=N[C@H]2C1	76.6
CO[C@@H]1C=C[C@@]23c4cc5c(cc4CN(C[C@H]2OC(=O)c2cccnc2)[C@H]3C1)OCO5	51.7
CO[C@@H]1C=C[C@@]23c4cc5c(cc4C(OC(=O)c4cccnc4)N(C[C@H]2O)[C@H]3C1)OCO5 (stereo partly specified)	7.1
CO[C@@H]1C=C[C@]23/C(=N/O)CN(Cc4cc5c(cc42)OCO5)[C@H]3C1	95.5
O[C@@H]1C=C[C@]23CCN(Cc4cc5c(cc42)OCO5)[C@H]3C1 [VITTATINE]	7.3
CO[C@H]1C[C@@H]2N3Cc4cc5c(cc4[C@@]2([C@H](O)C3)[C@@H](O)[C@@H]1Br)OCO5	62.6
CO[C@@H]1C=C[C@@]23c4cc5c(cc4[C@@H](O)N(C[C@H]2O)[C@H]3C1)OCO5 [HAEMANTHIDINE]	1.2
CO[C@@H]1C=C[C@@]23c4cc5c(cc4CN(C[C@H]2OC(=O)c2ccc(Br)cc2)[C@H]3C1)OCO5	43.3
COC1c2cc3c(cc2[C@@]24C=C[C@@H](OC)C[C@@H]2N1C[C@H]4O)OCO3 (stereo partly specified)	75.5
CO[C@@H]1C=C[C@@]23c4cc5c(cc4C(OC(=O)c4ccc(Br)cc4)N(C[C@H]2OC(=O)c2ccc(Br)cc2)[C@H]3C1)OCO5 (stereo partly specified)	2.9
CCN(C=O)Cc1cc2c(cc1-c1ccc(O)cc1)OCO2	> 100
CO[C@@H]1C=C[C@@]23c4cc5c(cc4CN(C[C@H]2OC(C)=O)[C@H]3C1)OCO5	75.8
O=C(O[C@@H]1C=C[C@@]23c4cc5c(cc4CN(C[C@H]2OC(=O)c2cccnc2)[C@H]3C1)OCO5)c1cccnc1	0.8
CO[C@@H]1C=C[C@@]23c4cc5c(cc4C(OC(=O)C(C)C)N(C[C@H]2OC(=O)C(C)C)[C@H]3C1)OCO5 (stereo partly specified)	52.5
Oc1cc2c(cc1O)[C@@]13C=C[C@@H](O)C[C@@H]1N(C[C@H]3O)C2O (stereo partly specified)	72.1
COc1cc2c(cc1O)CN1CC[C@@]23C=CC(O)C[C@H]13 (stereo partly specified)	91.5
CC(C)C(=O)O[C@@H]1C=C[C@@]23c4cc5c(cc4CN(C[C@H]2OC(=O)C(C)C)[C@H]3C1)OCO5	7

Compound	IC50 [µM]
CC(=O)O[C@@H]1C=C[C@@]23c4cc5c(cc4CN(C[C@H]2OC(C)=O)[C@H]3C1)OCO5	> 100
CO[C@@H]1C=C[C@]23C(=O)CN(Cc4cc5c(cc42)OCO5)[C@H]3C1	73.5
CO[C@@H]1C=C[C@@]23c4cc5c(cc4CN(C[C@H]2OC(=O)C(C)C)[C@H]3C1)OCO5	56.6
Oc1cc2c(cc1O)[C@@]13C=C[C@@H](O)C[C@@H]1N(C2)C[C@H]3O	13.4
C=Cc1ccc(C(=O)O[C@@H]2CN3Cc4cc5c(cc4[C@]24C=C[C@@H](OC)C[C@H]34)OCO5)cc1	> 100
CO[C@@H]1C=C[C@@]23c4cc5c(cc4C[N+]([O-])(C[C@H]2O)[C@H]3C1)OCO5	> 100
COC(C(=O)O[C@@H]1C=C[C@@]23c4cc5c(cc4CN(C[C@H]2OC(=O)C(OC)c2ccccc2)[C@H]3C1)OCO5)c1ccccc1 (stereo partly specified)	5.1
CN(C=O)Cc1cc2c(cc1-c1ccc(O)cc1)OCO2	73.4
C1=C[C@@]23c4cc5c(cc4CN4C[C@H]2O[C@@H]1C[C@H]43)OCO5 [APOHAEMANTHAMINE]	92.9
C=CC(=O)O[C@@H]1CN2Cc3cc4c(cc3[C@]13C=C[C@@H](OC)C[C@H]23)OCO4	8.4
CO[C@@H]1C=C[C@@]23c4cc5c(cc4C(OC(C)=O)N(C[C@H]2OC(C)=O)[C@H]3C1)OCO5 (stereo partly specified)	52.3
OC1c2cc3c(cc2[C@@]24C=C[C@H]5C[C@@H]2N1C[C@H]4O5)OCO3 (stereo partly specified)	84.2
CO[C@@H]1C=C[C@@]23c4cc5c(cc4CN(C[C@@H]2O)[C@H]3C1)OCO5 [(+)-HAEMANTHAMINE]	1.3
CO[C@H]1C[C@@H]2N3Cc4cc5c(cc4[C@@]2([C@H](O)C3)[C@@H](Br)[C@@H]1O)OCO5	72.6
CO[C@@H]1C=C[C@]23c4cc5c(cc4CN([C@H]2C1)[C@H]1O[C@H]13)OCO5	1.6
CO[C@H]1C[C@@H]2N3Cc4cc5c(cc4[C@@]2([C@H](O)C3)[C@@H](Br)[C@@H]1Br)OCO5	6.5
CO[C@@H]1CC[C@@]23c4cc5c(cc4CN(C[C@H]2O)[C@H]3C1)OCO5	9.9
O=C(O[C@@H]1C=C[C@@]23c4cc5c(cc4CN(C[C@H]2OC(=O)c2ccc(Br)cc2)[C@H]3C1)OCO5)c1ccc(Br)cc1	3
